Among the data in ChEMBL document CHEMBL3272128, “Antileukemic activity of derivatives of 1-phenyl-2,5-dimethyl-3,4-bis(hydroxymethyl)pyrrole bis(N-methylcarbamate)” (J Med Chem, 1977) are T/C and Activity values, retold here.

SMILES strings stand for the structures. Bounds are passed on as bounds.

One series deals with P388. The experiment in a line: Antileukemic activity against mouse P388 cells allografted in male CDF1 mouse assessed as tumor growth inhibition at 12.5 mg/kg, ip using hydroxypropylcellulose suspension total 9 daily doses started 24 hrs after tumor inoculation. In kind it is functional. The conditions noted are these: route intraperitoneal. The method, boiled down:
(§1)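 Male CDF1 mice received P388 ascitic fluid ip, then ip doses in Flucel (hydroxypropylcellulose) suspension, nine daily, beginning 24 h after inoculation. Efficacy was median survival time as % T/C; values > 125 were considered significant.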
Broadly, the T/C is the result in the treated group divided by that in the control group, in per cent. As to `CNC(=O)OCc1c(COC(=O)NC)c(C)n(-c2ccc(OC)cc2)c1C`, the T/C is 152%.

Turning to `CCOc1ccc(-n2c(C)c(COC(=O)NC)c(COC(=O)NC)c2C)cc1`, the T/C is listed as 152%.

On to `CNC(=O)OCc1c(COC(=O)NC)c(C)n(-c2ccc3c(c2)OCO3)c1C`, for which the T/C is listed as 132%.

`CNC(=O)OCc1c(COC(=O)NC)c(C)n(-c2ccc(C)cc2)c1C`: the T/C is given as 142%.

For `CNC(=O)OCc1c(COC(=O)NC)c(C)n(-c2ccc(F)cc2)c1C`, the T/C is 142%.

Consider `COc1ccc(-n2c(C)c(COC(C)=O)c(COC(C)=O)c2C)cc1`, for which the T/C was found to be 157%.

The next series deals with P388. The experiment in a line: Antileukemic activity against mouse P388 cells allografted in male CDF1 mouse assessed as tumor growth inhibition at 25 mg/kg, ip using hydroxypropylcellulose suspension total 9 daily doses started 24 hrs after tumor inoculation. In kind it is functional. As to conditions: route intraperitoneal. The method, boiled down:
as §1
With `CNC(=O)OCc1c(COC(=O)NC)c(C)n(-c2ccc(OC)cc2)c1C`, the T/C was 142%.

Consider `CCOc1ccc(-n2c(C)c(COC(=O)NC)c(COC(=O)NC)c2C)cc1`, for which the T/C came to 150%.

On to `CNC(=O)OCc1c(COC(=O)NC)c(C)n(-c2ccc3c(c2)OCO3)c1C`, for which the T/C stood at 146%.

Regarding `CNC(=O)OCc1c(COC(=O)NC)c(C)n(-c2ccc(C)cc2)c1C`, the T/C was 136%.

Consider `CNC(=O)OCc1c(COC(=O)NC)c(C)n(-c2ccc(F)cc2)c1C`, for which the T/C turned out to be 155%.

In the case of `COc1ccc(-n2c(C)c(COC(C)=O)c(COC(C)=O)c2C)cc1`, the T/C is given as 95%.

Another series concerns Mus musculus. Put plainly: Toxicity in male CDF1 mouse allografted with mouse P388 cells assessed as survivors on day 5 at 50 mg/kg, ip using hydroxypropylcellulose suspension. Format: organism-based. On the set-up: dose 50 mg/kg, route intraperitoneal. As to conditions: in vivo. The method, boiled down: (§2)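 Male CDF1 mice received an ip inoculation of P388 leukemia ascitic fluid. Dosing was ip in a hydroxypropylcellulose (Flucel) suspension, once daily for nine days, beginning 24 h after tumor implantation. Toxicity was scored as survivors recorded on the fifth day.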
Consider `CNC(=O)OCc1c(COC(=O)NC)c(C)n(-c2ccc(OC)cc2)c1C`, for which the Activity result is “Non-toxic”.

Regarding `CNC(=O)OCc1c(COC(=O)NC)c(C)n(-c2ccc(C)cc2)c1C`, the Activity entry is “Non-toxic”.

With `CNC(=O)OCc1c(COC(=O)NC)c(C)n(-c2ccc(F)cc2)c1C`, the Activity entry was “Non-toxic”.

In a further series the test system is P388. The experiment in a line: Antileukemic activity against mouse P388 cells allografted in male CDF1 mouse assessed as tumor growth inhibition at 50 mg/kg, ip using hydroxypropylcellulose suspension total 9 daily doses started 24 hrs after tumor inoculation. Format: functional. As to conditions: route intraperitoneal. Summed up: as §1
For `CNC(=O)OCc1c(COC(=O)NC)c(C)n(-c2ccc(OC)cc2)c1C`, the T/C is 171%.

With `CCOc1ccc(-n2c(C)c(COC(=O)NC)c(COC(=O)NC)c2C)cc1`, the T/C is 90%.

Take `CNC(=O)OCc1c(COC(=O)NC)c(C)n(-c2ccc3c(c2)OCO3)c1C`: the T/C is under 50%.

Turning to `CNC(=O)OCc1c(COC(=O)NC)c(C)n(-c2ccc(C)cc2)c1C`, the T/C is reported as 133%.

`CNC(=O)OCc1c(COC(=O)NC)c(C)n(-c2ccc(F)cc2)c1C`: the T/C amounted to 133%.

In the case of `COc1ccc(-n2c(C)c(COC(C)=O)c(COC(C)=O)c2C)cc1`, the T/C is listed as 75%.

The next series relates to P388. The experiment in a line: Antileukemic activity against mouse P388 cells allografted in male CDF1 mouse assessed as change in body weight at 50 mg/kg, ip using hydroxypropylcellulose suspension total 9 daily doses started 24 hrs after tumor inoculation. Format: functional. As to conditions: route intraperitoneal. Summed up:
(§3)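 Male CDF1 mice were inoculated ip with P388 ascitic fluid. Compound was given ip as a Flucel (hydroxypropylcellulose) suspension, nine daily doses from 24 h after inoculation. Animal weight difference (T − C, g) was recorded on the fifth day.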
On to `CNC(=O)OCc1c(COC(=O)NC)c(C)n(-c2ccc(OC)cc2)c1C`, for which the Activity is on record as -0.5 g.

On to `CCOc1ccc(-n2c(C)c(COC(=O)NC)c(COC(=O)NC)c2C)cc1`, for which the Activity is given as -3.8 g.

Take `CNC(=O)OCc1c(COC(=O)NC)c(C)n(-c2ccc3c(c2)OCO3)c1C`: the Activity was -3.4 g.

Take `CNC(=O)OCc1c(COC(=O)NC)c(C)n(-c2ccc(C)cc2)c1C`: the Activity is given as -2.6 g.

In the case of `CNC(=O)OCc1c(COC(=O)NC)c(C)n(-c2ccc(F)cc2)c1C`, the Activity is on record as -2.6 g.

For `COc1ccc(-n2c(C)c(COC(C)=O)c(COC(C)=O)c2C)cc1`, the Activity is given as -3.2 g.

Another series relates to P388. The experiment in a line: Antileukemic activity against mouse P388 cells allografted in male CDF1 mouse assessed as change in body weight at 12.5 mg/kg, ip using hydroxypropylcellulose suspension total 9 daily doses started 24 hrs after tumor inoculation. As to conditions: route intraperitoneal. In kind it is functional. The method, boiled down: as §3
As to `CNC(=O)OCc1c(COC(=O)NC)c(C)n(-c2ccc(OC)cc2)c1C`, the Activity is given as -2.6 g.

Regarding `CCOc1ccc(-n2c(C)c(COC(=O)NC)c(COC(=O)NC)c2C)cc1`, the Activity is given as -3 g.

In the case of `CNC(=O)OCc1c(COC(=O)NC)c(C)n(-c2ccc3c(c2)OCO3)c1C`, the Activity is recorded as -1.1 g.

On to `CNC(=O)OCc1c(COC(=O)NC)c(C)n(-c2ccc(C)cc2)c1C`, for which the Activity is -2.5 g.

Take `CNC(=O)OCc1c(COC(=O)NC)c(C)n(-c2ccc(F)cc2)c1C`: the Activity was -2.6 g.

As to `COc1ccc(-n2c(C)c(COC(C)=O)c(COC(C)=O)c2C)cc1`, the Activity is -1.6 g.

For a further series, the system named is Mus musculus. Put plainly: Toxicity in male CDF1 mouse allografted with mouse P388 cells assessed as survivors on day 5 at 25 mg/kg, ip using hydroxypropylcellulose suspension. The conditions noted are these: in vivo. More on the design: dose 25 mg/kg, route intraperitoneal. In kind it is organism-based. The method, boiled down: as §2
As for `CNC(=O)OCc1c(COC(=O)NC)c(C)n(-c2ccc(OC)cc2)c1C`, the Activity entry was “Non-toxic”.

As to `CCOc1ccc(-n2c(C)c(COC(=O)NC)c(COC(=O)NC)c2C)cc1`, the Activity result is “Non-toxic”.

`CNC(=O)OCc1c(COC(=O)NC)c(C)n(-c2ccc3c(c2)OCO3)c1C`: the Activity entry was “Non-toxic”.

Consider `CNC(=O)OCc1c(COC(=O)NC)c(C)n(-c2ccc(C)cc2)c1C`, for which the Activity entry is “Non-toxic”.

As to `CNC(=O)OCc1c(COC(=O)NC)c(C)n(-c2ccc(F)cc2)c1C`, the Activity result was “Non-toxic”.

With `COc1ccc(-n2c(C)c(COC(C)=O)c(COC(C)=O)c2C)cc1`, the Activity entry is on record as “Non-toxic”.

Another series deals with Mus musculus. Put plainly: Toxicity in male CDF1 mouse allografted with mouse P388 cells assessed as survivors on day 5 at 12.5 mg/kg, ip using hydroxypropylcellulose suspension. In kind it is organism-based. On the set-up: dose 12.5 mg/kg, route intraperitoneal. The conditions noted are these: in vivo. Summed up:
as §2
`CNC(=O)OCc1c(COC(=O)NC)c(C)n(-c2ccc(OC)cc2)c1C`: the Activity result was “Non-toxic”.

For `CCOc1ccc(-n2c(C)c(COC(=O)NC)c(COC(=O)NC)c2C)cc1`, the Activity entry is on record as “Non-toxic”.

As to `CNC(=O)OCc1c(COC(=O)NC)c(C)n(-c2ccc3c(c2)OCO3)c1C`, the Activity entry is “Non-toxic”.

On to `CNC(=O)OCc1c(COC(=O)NC)c(C)n(-c2ccc(C)cc2)c1C`, for which the Activity entry is “Non-toxic”.

As to `CNC(=O)OCc1c(COC(=O)NC)c(C)n(-c2ccc(F)cc2)c1C`, the Activity entry is given as “Non-toxic”.

Consider `COc1ccc(-n2c(C)c(COC(C)=O)c(COC(C)=O)c2C)cc1`, for which the Activity result was “Non-toxic”.

The next series relates to P388. Put plainly: Antileukemic activity against mouse P388 cells allografted in male CDF1 mouse assessed as change in body weight at 25 mg/kg, ip using hydroxypropylcellulose suspension total 9 daily doses started 24 hrs after tumor inoculation. In kind it is functional. As to conditions: route intraperitoneal. Summed up: as §3
With `CNC(=O)OCc1c(COC(=O)NC)c(C)n(-c2ccc(OC)cc2)c1C`, the Activity is recorded as -2.4 g.

`CCOc1ccc(-n2c(C)c(COC(=O)NC)c(COC(=O)NC)c2C)cc1`: the Activity is recorded as -3.4 g.

For `CNC(=O)OCc1c(COC(=O)NC)c(C)n(-c2ccc3c(c2)OCO3)c1C`, the Activity is -1.6 g.

As to `CNC(=O)OCc1c(COC(=O)NC)c(C)n(-c2ccc(C)cc2)c1C`, the Activity is given as -2.3 g.

Turning to `CNC(=O)OCc1c(COC(=O)NC)c(C)n(-c2ccc(F)cc2)c1C`, the Activity is recorded as -2.1 g.

As for `COc1ccc(-n2c(C)c(COC(C)=O)c(COC(C)=O)c2C)cc1`, the Activity is listed as -3.8 g.
